# STEP block: STEP phosphatase inhibitors, primary screen, biochemical, fluorescence intensity, uHTS | Tyrosine-protein phosphatase non-receptor type 5 (Homo sapiens), P54829 | recombinant STEP, OMFP fluorogenic substrate | inhibition, % at 20 µM | 0.25% of 360,000 active | AID 588621, 2011;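 active means inhibition at 20 µM, scaled per plate between control wells, above about 37%, limit read from the data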
# Target sequence (P54829 whole entry, looked up): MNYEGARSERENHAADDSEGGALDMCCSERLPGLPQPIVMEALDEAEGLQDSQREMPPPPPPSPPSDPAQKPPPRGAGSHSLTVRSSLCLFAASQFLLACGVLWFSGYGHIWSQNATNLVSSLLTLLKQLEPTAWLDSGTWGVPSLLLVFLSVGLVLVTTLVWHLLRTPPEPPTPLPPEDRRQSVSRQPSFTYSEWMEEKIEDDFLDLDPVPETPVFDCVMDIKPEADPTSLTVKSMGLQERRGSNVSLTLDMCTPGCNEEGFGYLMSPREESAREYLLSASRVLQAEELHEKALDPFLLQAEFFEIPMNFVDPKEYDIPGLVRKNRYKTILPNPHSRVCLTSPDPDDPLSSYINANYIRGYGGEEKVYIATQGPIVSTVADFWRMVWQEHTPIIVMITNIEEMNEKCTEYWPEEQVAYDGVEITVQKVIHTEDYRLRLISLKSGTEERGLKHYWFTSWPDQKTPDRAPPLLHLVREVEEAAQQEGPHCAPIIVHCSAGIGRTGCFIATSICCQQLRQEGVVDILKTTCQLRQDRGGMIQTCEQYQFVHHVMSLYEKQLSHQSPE
#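 System: isolated STEP enzyme; schedule: 20 min enzyme reaction at room temperature, protected from light; medium: Bis-Tris buffer pH 6.0, 2.5 mM DTT, 0.005% Tween 20; signal: fluorescence, 480/540 nm; dosing: single compound dose of 20 µM, 1% DMSO final; also added: OMFP substrate, 25 µM final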
# CSN inh: inhibitors of CSN-mediated cullin deneddylation, primary screen, biochemical, fluorescence polarization, uHTS. COP9 signalosome complex subunit 5 (Homo sapiens), Q92905. Purified CSN, SCF-Nedd8-OG deneddylation. inhibition, % at 12.5 µM. 0.38% of 360,000 active. AID 651999, 2013;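 active means pattern-corrected inhibition above about 35%, with an unprinted fluorescence ratio check between 0.5 and 1.5, limit read from the data, passing the limit was not always enough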
#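 Assay system: purified human Csn5 enzyme expressed in HEK293T cells; measure: % inhibition; also added: SCFSkp2-Nedd8OG substrate at 10 nM final; technique: fluorescence polarization; times: reaction 90 min, room temperature; medium: Tris buffer pH 7.5, NaCl, DTT, Tween-20, trehalose, ovalbumin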
# LMPTP inh: LMPTP phosphatase inhibitors, primary screen, biochemical, fluorescence intensity, uHTS; Low molecular weight phosphotyrosine protein phosphatase (Homo sapiens), P24666; recombinant LMPTP-A, OMFP fluorogenic substrate; inhibition, % at 20 µM; 0.22% of 360,000 active; AID 651560, 2012;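 active means compounds that cut the enzyme signal by at least half of the control window in the single-dose screen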
#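 Test system: LMPTP-A phosphatase enzyme; input: 0.625 nM LMPTP-A final; reagent: OMFP substrate, 400 µM final; compound dosing: 20 µM single dose, 3% DMSO; incubation: 50 min dark incubation at room temperature; measured by: endpoint fluorescence intensity from OMFP dephosphorylation; measure: % inhibition relative to no-enzyme and uninhibited control wells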
# Scp-1 inhibitor: Scp-1 phosphatase inhibitors, primary screen, biochemical, colorimetric, uHTS. Carboxy-terminal domain RNA polymerase II polypeptide A small phosphatase 1 (Homo …. Recombinant Scp1, phosphopeptide, malachite green phosphate absorbance. inhibition, % at 20 µM. AID 493091, 2011. 0.88% of 340,000 active;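 active means inhibition above about 50% at 20 µM, limit read from the data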
#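 Material – SCP-1 phosphatase catalytic domain, residues 76-261 · Buffer or medium – Acidic Tris acetate buffer with magnesium and detergent · Also added – Phospho 17-mer peptide substrate · Compound – single 20 µM dose, 1% DMSO · Times – 45 min room-temperature reaction, 5 min colour, 30 min stabiliser · Technique – Phosphate-binding colour reagent, absorbance read at 630 nm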
# DNMT1 inh: human DNMT1 methyltransferase inhibitors, primary screen, biochemical, molecular beacon, fluorescence, HinP1I cleavage, uHTS; DNA (cytosine-5)-methyltransferase 1 (Homo sapiens), P26358; inhibition (reported as % activation of signal), % at 10 µM; 0.83% of 360,000 active; in the data active means inhibition above about 50%
# SUMO1-SIM PPI: modulators of SUMO1 protein-protein interactions, primary screen, biochemical, uHTS; SUMO1 binding to a labelled peptide, TR-FRET, 1 h; inhibition, % at 20 µM; 0.33% of 360,000 active; AID 602429, 2012; in the data active means inhibition above about 37%
# Target sequence (P63165 whole entry, looked up): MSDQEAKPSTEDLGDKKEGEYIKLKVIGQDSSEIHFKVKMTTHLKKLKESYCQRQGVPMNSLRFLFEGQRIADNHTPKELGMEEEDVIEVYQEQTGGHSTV
# Scp1 confirm: Scp-1 phosphatase inhibitors, retest, confirmation, biochemical, colorimetric, single concentration | 61% of 2,500 active | inhibition, % at 20 µM | recombinant SCP-1 catalytic domain, phosphate release, malachite green absorbance | shares compounds with Scp-1 inhibitor | AID 540281, 2011
# MG interference: colorimetric readout interference by compounds, confirmation, artefact control for Scp-1 inhibitor project, biochemical, single concentration | shares compounds with Scp-1 inhibitor | Colorimetric interference counterscreen, malachite green absorbance 630 nm | apparent inhibition (interference), % at 20 µM | 2,500 tested, under 10 active | AID 540313, 2011;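 further: compounds added after enzyme reaction finished so only phosphate colour detection is probed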
# Scp1 DSF: Scp-1 binding by thermal shift, confirmation, orthogonal assay for Scp-1 inhibitor project, biophysical, differential scanning fluorimetry | shares compounds with Scp-1 inhibitor | Recombinant SCP1, Sypro Orange thermal shift Tm | thermal shift relative to vanadate control, % at 40 µM | 25% of 1,500 active | AID 540329, 2011;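 active means substances whose mean melting-temperature shift, as a percentage of the reference inhibitor's shift, reaches about 5.3%, limit read from the data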
# DNMT1 inh conf: DNMT1 methyltransferase inhibitor retest, confirmation, biochemical, molecular beacon, fluorescence, single concentration; shares compounds with DNMT1 inh; DNMT1 molecular beacon HinP1I cleavage; inhibition, % at 10 µM; 8% of 2,300 active;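 active means average inhibition of at least 30% in the single-concentration confirmation test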
# DNMT1 interf: shows spectral interference in the DNMT1 beacon assay | shares compounds with DNMT1 inh | 1% of 2,300 active | DNMT1 molecular beacon spectral interference counterscreen, fluorescence 485/520 | activation (fluorescence interference), % at 10 µM | AID 602387;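 active means activation of at least 30% at 10 µM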;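 further: DNMT1 catalytic domain with a HinP1I cleavage step and a FAM/dabcyl DNA beacon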
# STEP inh conf: STEP phosphatase inhibitor hit confirmation, biochemical, fluorescence intensity, single concentration. 32% of 520 active. recombinant STEP, OMFP fluorogenic substrate. shares compounds with STEP block. inhibition, % at 20 µM. AID 623866, 2012; call rule not given here
# A number is an active result; - = inactive; . = no result shown. An excerpt weighted towards active compounds, which were near 2% of everything screened.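 How the source made its calls, unless noted: active means inhibition of at least 30% at 20 µM; inactive means the rest.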
SMILES,STEP block,CSN inh,LMPTP inh,Scp-1 inhibitor,DNMT1 inh,SUMO1-SIM PPI,Scp1 confirm,MG interference,Scp1 DSF,STEP inh conf,others
Cn1c2ccccc2c(=O)c2c(=O)n(-c3ccc(F)cc3)c(-c3cccs3)nc21,43.7,-,-,101.3,-,-,53.8,-,-,-,
C=CC1=C(C(=O)O)N2C(=O)C(NC(=O)Cc3ccccc3)C2SC1 (stereo not drawn),88,54,73,96,90,85,78,-,-,36,DNMT1 inh conf=-;DNMT1 interf=-
NC(Cc1ccc(F)cc1)c1csc(NC(=O)NC(c2ccccc2)c2ccccc2)n1 (stereo not drawn),-,-,-,.,-,-,.,.,.,.,
COc1ccc(NC(=O)N(C)C[C@H]2Oc3c(NC(=O)C4CC4)cccc3C(=O)N([C@H](C)CO)C[C@@H]2C)cc1,-,-,-,-,-,-,.,.,.,.,
CN(CC(=O)Nc1c(Cl)cccc1Cl)CC(=O)N1CCc2ccccc21,-,-,-,.,-,-,.,.,.,.,
Cc1nc2[nH]c(=S)[nH]c(=O)c2nc1C,-,-,-,-,-,-,.,.,.,.,
CN(C)C(=O)c1c([N+](=O)[O-])ncn1C,-,-,-,-,-,-,.,.,.,.,
O=C(/C=C/c1ccccc1Cl)Nc1ccc2c(c1)C(=O)NC2=O,94.7,-,70.6,101.1,65.2,-,84.7,-,6.8,-,DNMT1 inh conf=-;DNMT1 interf=-
N=c1c2ccccc2nnn1-c1ccc(C(F)(F)F)cc1,94.0,-,68.2,73.4,-,-,62.3,-,-,-,
COc1ccc(-n2c(SCc3cn4c(C)cccc4n3)nc3ccccc3c2=O)cc1OC,-,-,-,-,-,-,.,.,.,.,
CCOc1ccc(C(=O)N/N=C/c2cc([N+](=O)[O-])cs2)cc1,91,-,71,107,-,-,82,-,-,-,DNMT1 inh conf=-;DNMT1 interf=-
CSc1nc(N)nc2c1ncn2C1OC(CO)C(O)C1O (stereo not drawn),-,-,-,-,-,-,-,-,.,.,
Cc1c(CC(=O)NCCCCCC(=O)O)c(=O)oc2c(C)c3oc4c(c3cc12)CCCC4,97.2,-,-,94.4,-,-,93.7,-,-,89.4,
O=C(COc1ccc([N+](=O)[O-])cc1)Nc1nnc(-c2cccnc2)s1,65.5,-,-,75.5,-,-,76.4,-,6.9,75.4,
CCc1ccc(N=C2NC(=O)/C(=C/c3ccc(OCC(=O)O)cc3)S2)cc1,41,-,-,74,-,-,42,-,-,71,
COc1cc(/C=C2/SC(=S)N(CCC(=O)Nc3ccc(C(=O)O)cc3)C2=O)cc(OC)c1OC,41.6,-,-,67.7,-,-,63.2,-,24.7,-,
COC(=O)c1ccc(Nc2ccc3nonc3c2[N+](=O)[O-])cc1,-,-,-,-,-,-,.,.,.,.,
CCN(c1ccccc1)S(=O)(=O)c1cc(C(=O)OCC(=O)c2c(N)n(C)c(=O)n(C)c2=O)ccc1C,46,-,-,62,93,-,63,-,-,70,DNMT1 inh conf=-;DNMT1 interf=-
Cc1cc(C)c2nc(-c3ccccn3)cc(C(=O)Nc3ccc(S(=O)(=O)Nc4cc(C)on4)cc3)c2c1,-,-,-,-,-,-,.,.,.,.,
CC1NC(=O)NC1CCCCCC(=O)Nc1ccc(F)cc1 (stereo not drawn),-,-,-,-,-,-,-,-,.,.,
C=CCn1c(=O)/c(=C\c2ccccn2)s/c1=C(/C#N)C(=O)NCC1CCCO1 (stereo not drawn),-,-,-,-,-,-,.,.,.,.,
CC(C)(C)OC(=O)N[C@@H](C(=O)OC(C)(C)C)c1ccc2c(c1)OCO2,-,-,-,-,-,-,.,.,.,.,
COc1ccc(-n2c(C)cc(/C=C3/SC(=S)N(C)C3=O)c2C)cc1,-,-,-,-,-,-,.,.,.,.,
CCc1ccc(N=C2NC(=O)/C(=C/c3ccc(OCC(=O)O)c(OC)c3)S2)cc1,-,-,-,-,-,-,.,.,.,.,
O=C(N/N=C/c1ccc2c(c1)OCO2)c1cc(-c2ccco2)nc2ccccc12,-,43.3,-,67.5,71.7,-,45.5,-,-,.,DNMT1 inh conf=-;DNMT1 interf=-
SMILES,STEP block,CSN inh,LMPTP inh,Scp-1 inhibitor,DNMT1 inh,SUMO1-SIM PPI,Scp1 confirm,MG interference,Scp1 DSF,STEP inh conf,others
CC(=O)c1ccc(NC(=O)CSc2nnc(NC(=O)C3CC3)s2)cc1,-,-,-,-,-,-,.,.,.,.,
O=C(Nc1cc(Cl)ccc1N1CCOCC1)c1cnccn1,-,-,-,-,-,-,.,.,.,.,
CCN(c1ccccc1)S(=O)(=O)c1cc(C(=O)OC(C)C(=O)Nc2ccc3c(c2)OCCO3)ccc1C (stereo not drawn),41,-,-,81,-,-,63,-,7.5,59,
O=C1NC(=S)N(C(=O)c2ccc(F)cc2)/C1=C/c1cccnc1,43,-,-,95,-,-,56,-,-,-,
Cc1ccc(-c2nc(NC(=O)CSc3cc(C)c4ccccc4n3)ns2)cc1,69.9,175.4,66.4,106.0,89.9,-,83.6,-,-,49.9,DNMT1 inh conf=-;DNMT1 interf=-
COc1ccc(C2=NN(C(=O)CCCC(=O)O)C(c3cn(-c4ccccc4)nc3-c3ccccc3)C2)cc1 (stereo not drawn),69.8,-,-,96.7,-,-,85.9,-,-,-,
CCOc1cc(/C=C2/NC(=O)NC2=O)cc(Br)c1OCc1ccc(C(=O)O)cc1,96,-,56,73,-,-,88,-,-,-,

# Compound activity from PubChem BioAssay.
